Laboratory results reported in ChEMBL document CHEMBL1149318, “(Z)- and (E)-[2-Fluoro-2-(hydroxymethyl)cyclopropylidene]methylpurines and -pyrimidines, a new class of methylenecyclopropane analogues of nucleosides: synthesis and antiviral activity” (J Med Chem, 2004).

Key:
[1] = system: Human gammaherpesvirus 4; assay: Inhibition of EBV replication in Daudi cells by VCA ELISA; assay type: functional, organism-based; settings: human gammaherpesvirus 4, Daudi
Method in brief: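 Viral capsid antigen (VCA) ELISA in Daudi cells; EC50 from capsid antigen signal. Cytotoxicity measured in CEM cells.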

[2] = Cytotoxicity against Daudi cells; assay type: cell-based; settings: human
[3] = system: Human gammaherpesvirus 4; assay: Inhibition of EBV replication in H1 cells by DNA hybridization assay; assay type: functional, organism-based; settings: human gammaherpesvirus 4, H1
Method in brief: (§1)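 EBV DNA hybridization assay in Daudi or H-1 cells; EC50 derived from viral DNA signal. Cytotoxicity for these EBV assays measured in CEM cells.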

[4] = system: CCRF-CEM; assay: Cytotoxicity against CEM cells; assay type: functional; settings: Homo sapiens
[5] = system: Human alphaherpesvirus 3; assay: Inhibition of VZV replication in HFF cells by CPE assay; assay type: functional, organism-based; settings: Human alphaherpesvirus 3, HFF
[6] = system: Human immunodeficiency virus 1; assay: Inhibition of HIV1 LAI replication in MT2 by CPE assay; assay type: functional, organism-based; settings: Human immunodeficiency virus 1, LAI
Method in brief: (§2)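 HIV-1 LAI, 100 TCID50, used to infect MT-2 (2 × 10^3) or MT-4 (3 × 10^4) cells, which are then cultured with test analogue. EC50 read by MTT assay on day 7 (MT-2) or day 5 (MT-4). Assays run in duplicate.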

[7] = Cytotoxicity against MT2 cells; assay type: cell-based; settings: human
Method in brief: (§3)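 Uninfected MT-2 (2 × 10^3 cells) or MT-4 (3 × 10^4 cells) cultured with analogues. Viability read by MTT assay after day 7 (MT-2) or day 5 (MT-4). Run in duplicate.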

[8] = system: Hepatitis B virus; assay: Inhibition of HBV replication in 2.2.15 cells by DNA hybridization assay; assay type: functional, organism-based; settings: HepG2 2.2.15
Method in brief: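 HBV in 2.2.15 cells; viral DNA quantified by DNA hybridization to give EC50.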

[9] = Cytotoxicity against Vero cells; assay type: cell-based; settings: chlorocebus sabaeus
[10] = Cytotoxicity against HFF cells; assay type: cell-based; settings: human
[11] = system: Human betaherpesvirus 5; assay: Inhibition of HCMV Towne replication in HFF cells by plaque reduction assay; assay type: functional, organism-based; settings: Human betaherpesvirus 5, Towne
Method in brief: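 Plaque reduction assay in HFF culture with HCMV Towne strain; cytotoxicity by neutral red uptake.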

[12] = Cytotoxicity against HFF cells by visual cytotoxicity; assay type: cell-based; settings: human
Method in brief: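 HFF cultures exposed to analogues. Cytotoxicity scored visually.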

[13] = system: Human betaherpesvirus 5; assay: Inhibition of HCMV AD169 replication in HFF cells by CPE inhibition assay; assay type: functional, organism-based; settings: Human betaherpesvirus 5, AD169, HFF
Method in brief: (§4)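 Cytopathic effect inhibition assay in HFF culture (HCMV AD169; HSV-1 and HSV-2). Cytotoxicity by neutral red uptake.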

[14] = Cytotoxicity against HFF cells by neutral red uptake assay; assay type: cell-based; settings: human
Method in brief: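 Human foreskin fibroblast (HFF) cultures, as used for the HCMV assays, exposed to analogues. Cytotoxicity read by neutral red uptake.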

[15] = system: Human alphaherpesvirus 1; assay: Inhibition of HSV1 replication in BSC1 cells by ELISA; assay type: functional, organism-based; settings: Human alphaherpesvirus 1, BSC-1
Method in brief: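 HSV-1 in BSC-1 cells, read by ELISA; cytotoxicity determined in KB cells.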

[16] = system: Human alphaherpesvirus 1; assay: Inhibition of HSV1 in HFF cells by CPE assay; assay type: functional, organism-based; settings: Human alphaherpesvirus 1, HFF; method in brief: as §4
[17] = system: Human alphaherpesvirus 2; assay: Inhibition of HSV2 in HFF cells by CPE assay; assay type: functional, organism-based; settings: Human alphaherpesvirus 2, HFF; method in brief: as §4
[18] = Inhibition of HSV2 in Vero cells by plaque reduction assay; assay type: cell-based; settings: Chlorocebus sabaeus
Method in brief: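 Plaque reduction assay in Vero cells with HSV-1 or HSV-2.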

[19] = system: Human alphaherpesvirus 1; assay: Inhibition of HSV1 in Vero cells by plaque reduction assay; settings: Human alphaherpesvirus 1, Vero
[20] = system: Human gammaherpesvirus 4; assay: Inhibition of EBV replication in Daudi cells by DNA hybridization assay; assay type: functional, organism-based; settings: human gammaherpesvirus 4, Daudi; method in brief: as §1
[21] = system: Human immunodeficiency virus 1; assay: Inhibition of HIV1 LAI replication in MT4 by CPE assay; assay type: functional, organism-based; settings: Human immunodeficiency virus 1, LAI; method in brief: as §2
[22] = Cytotoxicity against MT4 cells; assay type: cell-based; settings: human; method in brief: as §3
[23] = system: Murid betaherpesvirus 1; assay: Inhibition of MCMV replication in MFF cells by plaque reduction assay; assay type: functional, organism-based; settings: Murid betaherpesvirus 1, MFF
Method in brief: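 MCMV in MEF cells by plaque reduction.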

[24] = Cytotoxicity against MFF cells; assay type: cell-based; settings: mouse

Row | Structure (SMILES) | EC50 [1] [µM] | CC50 [2] [µM] | EC50 [3] [µM] | CC50 [4] [µM] | EC50 [5] [µM] | EC50 [6] [µM] | CC50 [7] [µM] | EC50 [8] [µM] | CC50 [9] [µM] | CC50 [10] [µM] | EC50 [11] [µM] | CC50 [12] [µM] | EC50 [13] [µM] | CC50 [14] [µM] | EC50 [15] [µM] | EC50 [16] [µM] | EC50 [17] [µM] | EC50 [18] [µM] | EC50 [19] [µM] | EC50 [20] [µM] | other results
1 | Nc1nc2c(ncn2/C=C2\CC2(F)CO)c(=O)[nH]1 (stereo unspecified) | < 0.32 | > 199 | > 20 | > 100 | > 79.6 | > 100 | > 100 | > 20 | > 100 | > 400 | > 100 | > 100 | > 79.6 | > 398 | 90 | > 80 | > 80 | > 50 | > 50 |  | 
2 | Nc1ccn(/C=C2/CC2(F)CO)c(=O)n1 (stereo unspecified) | < 0.38 | > 237 | > 20 | > 100 | 0.62 | > 100 | > 100 | > 20 | > 100 | > 400 | > 100 | > 100 | > 474 | > 474 | > 100 | > 80 | > 80 | > 50 | > 50 | 28.4 | 
3 | Nc1ccn(/C=C2\CC2(F)CO)c(=O)n1 (stereo unspecified) | 0.76 | > 237 | > 20 | > 100 | 14.7 | > 100 | > 100 | > 20 | > 100 | > 400 | > 100 | > 100 | > 474 | > 474 | > 100 | > 80 | > 80 | > 50 | > 50 | 94.8 | 
4 | Nc1ncnc2c1ncn2/C=C1/CC1(F)CO (stereo unspecified) | 1.45 | > 213 | 13.8 | > 100 | 14 | 12 | > 100 | > 20 | > 100 | > 400 | 3.6 | > 100 | 6 | > 425 | > 100 | > 80 | > 80 | > 50 | > 50 |  | EC50 [21]: 22 µM; CC50 [22]: > 100 µM; EC50 [23]: 69.3 µM; CC50 [24]: > 425 µM
5 | Nc1ncnc2c1ncn2/C=C1\CC1(F)CO (stereo unspecified) |  | > 209 |  | > 100 | > 83.4 | 2.3 | > 100 | 15 | > 100 | > 400 | 20 | > 100 | > 16.7 | > 417 | 30 | > 80 | > 80 | > 50 | > 50 |  | EC50 [21]: 7.6 µM; CC50 [22]: > 100 µM
6 | Cc1cn(/C=C2/CC2(F)CO)c(=O)[nH]c1=O (stereo unspecified) | 51.7 | > 221 | 2.5 | > 100 | 0.62 | > 100 | > 100 | > 20 | > 100 | > 400 | > 100 | > 100 | > 442 | > 442 | 2.5 | > 80 | > 80 | > 50 | > 50 | 4.4 | 
7 | Nc1nc2c(ncn2/C=C2/CC2(F)CO)c(=O)[nH]1 (stereo unspecified) | 4.8 | > 199 | > 20 | > 100 | > 79.6 | > 100 | > 100 | > 20 | > 100 | > 400 | > 100 | > 100 | > 79.6 | > 398 | > 100 | > 80 | > 80 | > 50 | > 50 |  | 
8 | Cc1cn(/C=C2\CC2(F)CO)c(=O)[nH]c1=O (stereo unspecified) | > 221 | > 221 | > 20 | > 100 | > 442 | > 100 | > 100 | > 20 | > 100 | > 400 | > 100 | > 100 | > 442 | > 442 | 40 | > 80 | > 80 | > 50 | > 50 |  | 
9 | Nc1nc2c(ncn2COCCO)c(=O)[nH]1 [ACYCLOVIR] |  | > 222 |  |  |  |  |  |  |  | > 444 |  |  |  |  | 10 |  |  |  |  | 5.3 | 
10 | Nc1nc2c(ncn2COC(CO)CO)c(=O)[nH]1 [GANCICLOVIR] |  |  |  |  |  |  |  |  |  |  | 2.1 | > 100 | 2.2 | > 392 |  |  |  |  | > 50 |  | 
11 | Nc1ccn([C@@H]2CS[C@H](CO)O2)c(=O)n1 [LAMIVUDINE] |  |  |  | > 100 |  |  |  |  |  |  |  |  |  |  |  |  |  |  |  |  | 
12 | Cc1cn([C@H]2C[C@H](N=[N+]=[N-])[C@@H](CO)O2)c(=O)[nH]c1=O [ZIDOVUDINE] |  |  |  |  |  | 0.02 | > 10 |  |  |  |  |  |  |  |  |  |  |  |  |  | 
